System: MS2 coat protein
Test: apparent Kd, MS2 coat protein; higher = weaker binding; RNA-MaP array; FMN 200 µM where present
Outline: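 Apparent Kd: the median of filtered binding-curve fits from single clusters. Designs were transcribed on Illumina sequencing-chip clusters by stalled E. coli RNA polymerase and titrated with SNAP-549-labelled MS2 coat protein from 0.7 or 1.5 nM, doubling to 3 µM, in 100 mM Tris-HCl pH 7.5, 80 mM KCl, 4 mM MgCl2, BSA, DTT, yeast tRNA and Tween-20. Each series ran without and then with constant ligand, and green signal was normalised to red-channel RNA signal and control-cluster median Fmax.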

[1] = designed as: ON switch for flavin mononucleotide, no ligand
[2] = ligand present: flavin mononucleotide, designed as: ON switch for flavin mononucleotide
[3] = designed as: OFF switch for flavin mononucleotide, no ligand
[4] = ligand present: flavin mononucleotide, designed as: OFF switch for flavin mononucleotide

| Sequence | apparent Kd [1] | apparent Kd [2] | apparent Kd [3] | apparent Kd [4] |
| --- | --- | --- | --- | --- |
| AACCUAUUACAGAAGGCCAGCUACAUGAGGAUCACCCAUGUCGAGUCAUGGAGGAUAUGUAGUAAUUUGCACGCGGGCGAGCAC | 0.0597 µM | 0.00705 µM |  |  |
| AUUAUGAAUGCAGGAUAUGAUUAACAUGAGGAUCACCCAUGUGGUGUUGUGAGUAAGGAGAGUGAUCAGAAGGGCAUUUUUUUU | 0.593 µM | 0.585 µM |  |  |
| AGCGAGGCAGGAUAUACAUGAGGAUCACCCAUGUGCUUGCAUGGCGUGGAAUGUCGAGGUAGAAGGGCCAUGCC |  |  | 0.0213 µM | 0.0261 µM |
| CGAUGGUAUAUAGGAUAUCAUGUGCAAACAUGAGGAUCACCCAUGUAGGAACGUCAGUUCAAUAAUGAGAAGGAUAUACCAUCG | 0.0351 µM | 0.0109 µM |  |  |
| UUAUGUUUUGUAGGAUAUCAUUAGUUAUGUAUUUUAAUUGAAAUUUAGAUAUGAGAAGGACAUUUACAUGAGGAUCACCCAUGU |  |  | 0.0174 µM | 0.0111 µM |
| AAAACUCGAGGAUAUGCAAAAUGAUUGCGAAAGCAAUCAAAACAUGAGGAUCACCCAUGUAGAAGGCGAGAAAA |  |  | 0.0237 µM | 0.0154 µM |
| UUCAGCGAUCAAGGAUAUCUAUAUUCAUGAGGACAUGAGGAUCACCCAUGUUGAUUACCCAUGAGGGAGAAGGUGGACAUGAGG | 0.0401 µM | 0.0235 µM |  |  |
| UGGUACUAGGGAGGAUAUGGGAAGAUACAUGAGGAUCACCCAUGUUUAAGAAUGCCUAGAGGCAACUAGAAGGCCCUAGUACCU | 0.393 µM | 0.0191 µM |  |  |
| AGCUAGAGAGGAUAUACGUGGAAAAAAAAAGUCUGAUCCCUACAUGAGGAUCACCCAUGUAGAAGGCUCUGGCA |  |  | 0.0309 µM | 0.0151 µM |
| UAUAUGUCAGGAUAUCGAUUGGAGCGGAAUUUAGCUUUGGUCGAGAAGGGACAUGAGGAUCACCCAUGUUCCUC |  |  | 0.03 µM | 0.142 µM |
| UUAUUUUGUCAAGGAUAUGUAAUAUAGAUUAGAAAACAUGAGGAUCACCCAUGUAUAUGGUGGGAACAGAAGGUGAAUGGUUUA |  |  | 0.196 µM | 0.161 µM |
| GGUGCGUUUGUGAGGAUAUGCUGGUCCUUGGUUCCGCAGAAGGCACAUGAGGAUCACCCAUGUGGUGUCGUACC |  |  | 0.195 µM | 0.373 µM |
| ACUUUAUUUGAGAAGGUGAAGUGGAAACAUGAGGAUCACCCAUGUAUUAGGAAGCCUAAUUUUAUCAAGGAUAUCAAAUAAAGA | 0.00793 µM | 0.00804 µM |  |  |
| GAGCUGCAGACAGGAUAUGAGGCCGCCAUGGUCUCAGAAGGGUCAUGUUCUACAUGAGGAUCACCCAUGUCGGACAGCUCGAAG | 0.134 µM | 0.011 µM |  |  |
| UGUCGGAGCAGAGGAUAUUACAUGAGGAUCACCCAUGUAUGAACCAAUAGGUGGAAACAGCAAUGUAAGAAGGCUGCUCCGACA |  |  | 0.178 µM | 0.481 µM |
| AAAAGUCCUGAGGAUAUCGAAACUCCAUUAGGACGAGAAGGCGGGACAUGAGGAUCACCCAUGUGGGCGAGCUC |  |  | 0.232 µM | 0.475 µM |
| ACGAACCUAGGAUAUACAUGAGGAUCACCCAUGUACUACUAUCCAUGAAUGACCCUCGGUAGAAGGAGGAUCAA |  |  | 0.0181 µM | 0.0215 µM |
| GCGUAUAUAUGAUUUAUUUAACAGUCAGAAGGUGAGAAGACGACAUGAGGAUCACCCAUGUUAUUCAAGGAUAUGAUAAUGCGC | 0.0249 µM | 0.0114 µM |  |  |
| AAAAAAAAGGGUGAGGAUAUAGAAAAAAAAACAUGAGGAUCACCCAUGUGAAAAAAAAAAAAAAGCUAGAAGGCACAAAAAAAAAA | 0.243 µM | 0.162 µM |  |  |
| CUAUUGGCAGGAUAUGCUUUUUUAGACAUGAGGAUCACCCAUGUGAUGAAUAUUGGGUUUGCAGAAGGGCCUGAAU |  |  | 0.0751 µM | 0.111 µM |
| CCAUGGAAUGUAGGAUAUGUCUGACAAAGUCAGACAGAAGGACAUGAGGAUCACCCAUGUAGGAAACAACCACAUAAACCAUGG |  |  | 0.00683 µM | 0.00708 µM |
| UGUCGGAGCAGAGGAUAUUACAUGAGGAUCACCCAUGUAAUAAAUGGAAGCUGGAAACAGCAAUGUAAGAAGGCUGCUCCGACA |  |  | 0.0174 µM | 0.0479 µM |
| UUAAAUCAUGUAGGAUAUGCAUGGCGAAGCUACGCAGAAGGACAUGAGGAUCACCCAUGUUAUAGCUACCCAGAUCGGUGGCAA |  |  | 0.0902 µM | 0.237 µM |
| GAUCAACAUGAGGAUCACCCAUGUGAGGAUAUGUAUCAUAGAUCUUCGGAUCUAUGAUACAGAAGGCAUGUAGG |  |  | 0.101 µM | 0.118 µM |

| Sequence | apparent Kd [1] | apparent Kd [2] | apparent Kd [3] | apparent Kd [4] |
| --- | --- | --- | --- | --- |
| GCGUAAUAGGUGUAGCUAGUCGUACAAGAAGGGUGGAGAACAUGAGGAUCACCCAUGUGGUCUAUACAGGAUAUUGUUAUACGC | 0.176 µM | 0.0305 µM |  |  |
| UACAGACAUGAGGAUCACCCAUGUAAGGAUAUCGGUACUAAUGGUAUAAUCUACUUAGCGAGAAGGUACAGUGU |  |  | 0.0339 µM | 0.0305 µM |
| GACAUGAGGAUCACCCAUGUCCCUCCAGAAGGCUGGCGCGCGAAACCUAUCUCGGUUCCGCGCACAGAGGAUAUGGGCGGUUGG | 0.181 µM | 0.0298 µM |  |  |
| GCACGGUAUGUAGGAUAUGCAUAGCAUUGCUAUGCAGAAGGACAUGAGGAUCACCCAUGUAUGUAUUCCAUACUAAUCCCGUGA |  |  | 0.00572 µM | 0.00598 µM |
| GUAGCAUACCGAGGAUAUUCAUACCGAAAACGGACAUGAGGAUCACCCAUGUGGCGAAAGCCUUGGGAGAAGGCGGAAUGCUAC | 0.592 µM | 0.0262 µM |  |  |
| ACAUGCAUAGCGAUAUGAUCGAGAGAUCAUGUCGCAAAAUUUAGAAGGACAUGAGGAUCACCCAUGUAGGAUAUGGGAGCAUGA | 0.0438 µM | 0.0129 µM |  |  |
| UUGGUCAGUCAGAAGGCUACAUUACAUGAGGAUCACCCAUGUCAAAAGUAGAGGAUAUGAAGUUCGCCAUGGUAAGAGCCUGUC | 0.0347 µM | 0.00626 µM |  |  |
| GAGAAGUCAGGAUAUGCUGCUCGUCACUUGCGUGAUGAGUAGCAGAAGGGACAUGAGGAUCACCCAUGUAAAGU |  |  | 0.0517 µM | 0.0748 µM |
| CUAUCGAGGUCACUCGUUAUCACACCAGAAGGGACGGAGGCACAUGAGGAUCACCCAUGUCCUAGUCAGGAUAUGGGUGAGUAG | 0.0256 µM | 0.00516 µM |  |  |
| AUAUUAAUAUAGGAUAUCGAAUUUAUUAAUUAUCGAGAAGGAUAAACAUGAGGAUCACCCAUGUGGUAUCAUGG |  |  | 0.181 µM | 0.225 µM |
| UCCCUAGAAGUAAGGAUAUGUCGAUGGCCAAUUCGAUAGAAGGUACAUGAGGAUCACCCAUGUGACCUACUGGG |  |  | 0.0157 µM | 0.0237 µM |
| GUGGCUAGUACAGGAUAUUAGUGCGUGUAGUAUUGAGAAGGGUACAUGAGGAUCACCCAUGUGAUCAAUCACUGUUAAGGUCGC |  |  | 0.252 µM | 0.177 µM |
| GUCAGUGUGGUAGGAUAUCGAAACGGUCAGUUACGAGAAGGGCUACAUGAGGAUCACCCAUGUAUCCAAGAUCGGCUUACAGCA |  |  | 0.00587 µM | 0.00592 µM |
| UUUAAUUAGUAAGGAUAUACUAGUGAUUAGCUUGUAGAAGGUACAGUCUUAUGUAUAACAAAUUAACAUGAGGAUCACCCAUGU | 0.0106 µM | 0.00799 µM |  |  |
| GGAUGAUUAACAGGAUAUCAUUUGUAAAUUGGUUGAGAAGGGUUAAUGAUUUAAACGACCUGUUACAUGAGGAUCACCCAUGUU | 0.0643 µM | 0.0382 µM |  |  |
| UUACUACAUGAGGAUCACCCAUGUCAGGAUAUUGUAUAUACCUUGGAAUACGUGUCUACAAGAAGGGACUAUAU |  |  | 0.0237 µM | 0.0225 µM |
| GGGUACAUGGGAGGAUAUGGGACAUGAGGAUCACCCAUGUGAAAAUUAAAUAUGCCGAGAGGCAACUAGAAGGCCCAUGUACCG | 0.0311 µM | 0.0153 µM |  |  |
| UAAUAAUAAUAAUACGUCAUUACAUGAGGAUCACCCAUGUAUAAGGAUAUGCAGUGGAAUACACUGCAGAAGGUAUACAAGACG |  |  | 0.0226 µM | 0.0267 µM |
| UCCUUGUCCUGAGGAUAUCCGCGGUUCCCAAAAGGAGAAGGCAGGACAUGAGGAUCACCCAUGUACCCAGAACACGUGCAGAGU |  |  | 0.0146 µM | 0.0909 µM |
| UUAAUUAUACAAGGAUAUCUAUUGUAGUUUCGACUAACAUGAGGAUCACCCAUGUAAAUAUGUUAAGAGAAGGUGUAUUUUAAA | 0.0455 µM | 0.0303 µM |  |  |
| AGUAAGAUGCAGAAGGUGUUAGCUAGAGCUACGACAUGAGGAUCACCCAUGUACUAGAAACAGUACAAGGAUAUGCAUCUUACC | 0.0189 µM | 0.00652 µM |  |  |
| AAGAAGUCAGGAUAUGCUGCUCGUCACUUGCGUGAUGAGUAGCAGAAGGGACAUGAGGAUCACCCAUGUAAAGU |  |  | 0.0516 µM | 0.0797 µM |
| AUGCGGUCAGGAUAUGCAUGGCGGGACUUGCGUCGUGGCGUGGAGAAGGGACAUGAGGAUCACCCAUGUGGAGG |  |  | 0.108 µM | 0.087 µM |
| AGUGCUAUGUAGAAGGCAGAUCUGAUUCAGAUCUGAGGAUAUACAUGAGGAUCACCCAUGUUAUGCACCAGCACGAGAGUGCAG |  |  | 0.00924 µM | 0.0226 µM |

Reference: the EternaBench riboswitch data
